Test results published in ChEMBL document CHEMBL1126633, “Prodrugs of doxorubicin and melphalan and their activation by a monoclonal antibody-penicillin-G amidase conjugate” (J Med Chem, 1993).
pIC50: −log10 of the molar value.

Tests used:
Format in all cases: functional, cell-based
H2981 cell line [1] = test: Inhibition of [3H]thymidine incorporation in human lung adenocarcinoma cells in the presence of PGA enzyme
Method in brief: (§1)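 H2981 human lung adenocarcinoma cells (10^7 cells/0.2 mL in IMDM with 10% FBS) were exposed to compound with or without added PGA at 37 °C for 4 h, then washed and counted. Triplicates were plated at 10^5 cells/mL, grown 24 h, and pulsed 24 h with [3H]thymidine (1 µCi/well). IC50 is the concentration giving 50% inhibition of incorporation.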

H2981 cell line [2] = test: Inhibition of [3H]thymidine incorporation in human lung adenocarcinoma cells in the absence of PGA enzyme; conditions: H2981, 4 h; method in brief: as §1
H2981 cell line [3] = test: Inhibition of [3H]thymidine incorporation in human lung adenocarcinoma cells in the absence of PGA enzyme (compound + 10 micro g/mL calf intestine alkaline phosphatase); conditions: H2981, 4 h
Method in brief: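 H2981 cells in IMDM with 10% FBS were exposed to compound without PGA for 4 h at 37 °C. Calf intestinal alkaline phosphatase was added to the incubation at 10 µg/mL. Cells were then washed, plated in triplicate at 10^5 cells/mL, grown 24 h and pulsed 24 h with [3H]thymidine (1 µCi/well). IC50 is the concentration giving 50% inhibition of incorporation.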

| SMILES | pIC50 (H2981 cell line [1]; Homo sapiens, H2981, 4 h) | pIC50 (H2981 cell line [2]) | pIC50 (H2981 cell line [1]; h2981) | pIC50 (H2981 cell line [3]) |
| --- | --- | --- | --- | --- |
| COc1cccc2c1C(=O)c1c(O)c3c(c(O)c1C2=O)C[C@@](O)(C(=O)CO)C[C@@H]3OC1CC(NC(=O)Cc2ccc(N)cc2)C(O)C(C)O1 (some centres not stated) | 5.00 | < 3.00 |  |  |
| COc1cccc2c1C(=O)c1c(O)c3c(c(O)c1C2=O)C[C@@](O)(C(=O)CO)C[C@@H]3OC1CC(NC(=O)Cc2ccccc2)C(O)C(C)O1 (some centres not stated) | 6.70 | 5.70 |  |  |
| O=C(Cc1ccccc1)NC(Cc1ccc(N(CCCl)CCCl)cc1)C(=O)O (configuration not stated) | 5.30 | 4.00 |  |  |
| COc1cccc2c1C(=O)c1c(O)c3c(c(O)c1C2=O)C[C@@](O)(C(=O)CO)C[C@@H]3OC1CC(NC(=O)Cc2ccc(OP(=O)(O)O)cc2)C(O)C(C)O1 (stereo in doubt) |  |  | 6.15 | < 3.00 |
| COc1cccc2c1C(=O)c1c(O)c3c(c(O)c1C2=O)C[C@@](O)(C(=O)CO)C[C@@H]3OC1CC(NC(=O)Cc2ccc(OP(=O)(O)O)cc2)C(O)C(C)O1 (stereo in doubt; 4) |  | < 3.00 | 5.40 |  |
| COc1cccc2c1C(=O)c1c(O)c3c(c(O)c1C2=O)C[C@@](O)(C(=O)CO)C[C@@H]3O[C@H]1C[C@H](N)[C@H](O)[C@H](C)O1 [DOXORUBICIN] |  | 6.15 |  |  |
| N[C@@H](Cc1ccc(N(CCCl)CCCl)cc1)C(=O)O [MELPHALAN] |  | 5.30 |  |  |
